According to ChEMBL document CHEMBL4393740, “Preparation and biological evaluation of soluble tetrapeptide epoxyketone proteasome inhibitors” (Bioorg Med Chem, 2019):

Key:
[1] = molecular target: T1, Proteasome Macropain subunit MB1 (Homo sapiens, UniProt P28074); assay: Inhibition of human chymotrypsin-like activity of 20S proteasome using Suc-LLVY-AMC as substrate pre-incubated for 10 mins followed by substrate addition and measured after 1 hr by spectrofluorimetry
T1 sequence (P28074 whole entry): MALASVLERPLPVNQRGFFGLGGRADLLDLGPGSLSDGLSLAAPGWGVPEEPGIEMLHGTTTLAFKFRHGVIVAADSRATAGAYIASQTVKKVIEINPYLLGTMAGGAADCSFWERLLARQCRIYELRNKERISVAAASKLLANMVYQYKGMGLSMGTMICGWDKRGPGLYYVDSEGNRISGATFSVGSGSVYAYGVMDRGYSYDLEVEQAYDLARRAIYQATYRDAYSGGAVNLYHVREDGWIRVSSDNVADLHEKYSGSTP

RPMI-8226 = assay: Cytotoxicity against human RPMI8226 cells assessed as cell viability measured after 72 hrs by celltiter96 aqueous cell proliferation assay; assay type: functional, cell-based; settings: RPMI-8226, 72 h
Procedure, shortened: (§1)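 Suspension cells in log phase plated at 5000 (RPMI8226) or 10000 (U266B1) cells per well. Viability read after 72 h by MTS-type CellTiter 96 AQueous One assay on a plate reader. IC50 reported, three repeats.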

U-266 = assay: Cytotoxicity against human U266B1 cells assessed as cell viability measured after 72 hrs by celltiter96 aqueous cell proliferation assay; assay type: functional, cell-based; settings: U-266, 72 h; procedure, shortened: as §1
[2] = Half life in rat liver microsomes at 1 uM pre-incubated for 5 mins followed by NADP+ addition and measured up to 20 mins by LC-MS analysis; assay type: ADME, Microsome
[3] = Half life in monkey liver microsomes at 1 uM pre-incubated for 5 mins followed by NADP+ addition and measured up to 20 mins by LC-MS analysis; assay type: ADME, Macaca mulatta, Microsome; settings: rhesus monkey
[4] = Half life in BALB/c mouse liver microsomes at 1 uM pre-incubated for 5 mins followed by NADP+ addition and measured up to 20 mins by LC-MS analysis; assay type: ADME, Microsome
Procedure, shortened: (§2)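 Mixture held 1 µM compound, 0.5 mg/mL microsomal protein (in-house pooled Balb/c mouse or pooled human), 100 mM Tris-HCl pH 7.4, and an NADPH-generating system (5 mM isocitric acid, 0.2 U/mL isocitric dehydrogenase, 5 mM MgCl2, 1 mM NADP+). Preincubated 5 min at 37 °C, started with NADP+, sampled at 0, 5, 10, 20 min. Quenched with cold acetonitrile containing 1 µM phenytoin internal standard. Compound loss measured by LC-MS/MS. Controls omitted NADPH and/or microsomes.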

[5] = Half life in dog liver microsomes at 1 uM pre-incubated for 5 mins followed by NADP+ addition and measured up to 20 mins by LC-MS analysis; assay type: ADME, Canis lupus familiaris, Microsome
[6] = Half life in human liver microsomes at 1 uM pre-incubated for 5 mins followed by NADP+ addition and measured up to 20 mins by LC-MS analysis; assay type: ADME, Microsome; procedure, shortened: as §2
[7] = Intrinsic clearance in rat liver microsomes at 1 uM pre-incubated for 5 mins followed by NADP+ addition and measured up to 20 mins by LC-MS analysis; assay type: ADME, Microsome; settings: read-out: CLH
[8] = Intrinsic clearance in BALB/c mouse liver microsomes at 1 uM pre-incubated for 5 mins followed by NADP+ addition and measured up to 20 mins by LC-MS analysis; assay type: ADME, Microsome; settings: read-out: CLH; procedure, shortened: as §2
[9] = Intrinsic clearance in dog liver microsomes at 1 uM pre-incubated for 5 mins followed by NADP+ addition and measured up to 20 mins by LC-MS analysis; assay type: ADME, Canis lupus familiaris, Microsome; settings: read-out: CLH
[10] = Intrinsic clearance in monkey liver microsomes at 1 uM pre-incubated for 5 min followed by NADP+ addition and measured up to 20 mins by LC-MS analysis; assay type: ADME, Macaca mulatta, Microsome; settings: rhesus monkey, read-out: CLH
[11] = Intrinsic clearance in human liver microsomes at 1 uM pre-incubated for 5 min followed by NADP+ addition and measured up to 20 mins by LC-MS analysis; assay type: ADME, Microsome; settings: read-out: CLH; procedure, shortened: as §2
ARH-77 = assay: Antitumour activity against human ARH77 cells xenografted in nude mouse assessed as tumor growth at 5mg/kg, iv dosed at day 1 ,4, 8 ,11, 15 and 18 for 3 weeks and measured every 2 days by caliper method relative to control; assay type: functional
Procedure, shortened: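 Nude mice given subcutaneous 1 × 10^7 ARH77 cells. Randomized at mean tumour 100-150 mm3 into treatment and control groups, n = 5. Dosed i.v. 5 mg/kg on days 1, 4, 8, 11, 15 and 18 for 3 weeks. Tumours sized by caliper, V = length×width²/2, RTV = Vt/V0. T/C% = mean RTV treated / mean RTV control × 100.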

[12] = molecular target: Voltage-gated inwardly rectifying potassium channel KCNH2 (Homo sapiens, UniProt Q12809); assay: Inhibition of human ERG in HEK293 cells assessed as effect on QT interval; assay type: cell-based
Chain of Voltage-gated inwardly rectifying potassium channel KCNH2 (Q12809 whole entry): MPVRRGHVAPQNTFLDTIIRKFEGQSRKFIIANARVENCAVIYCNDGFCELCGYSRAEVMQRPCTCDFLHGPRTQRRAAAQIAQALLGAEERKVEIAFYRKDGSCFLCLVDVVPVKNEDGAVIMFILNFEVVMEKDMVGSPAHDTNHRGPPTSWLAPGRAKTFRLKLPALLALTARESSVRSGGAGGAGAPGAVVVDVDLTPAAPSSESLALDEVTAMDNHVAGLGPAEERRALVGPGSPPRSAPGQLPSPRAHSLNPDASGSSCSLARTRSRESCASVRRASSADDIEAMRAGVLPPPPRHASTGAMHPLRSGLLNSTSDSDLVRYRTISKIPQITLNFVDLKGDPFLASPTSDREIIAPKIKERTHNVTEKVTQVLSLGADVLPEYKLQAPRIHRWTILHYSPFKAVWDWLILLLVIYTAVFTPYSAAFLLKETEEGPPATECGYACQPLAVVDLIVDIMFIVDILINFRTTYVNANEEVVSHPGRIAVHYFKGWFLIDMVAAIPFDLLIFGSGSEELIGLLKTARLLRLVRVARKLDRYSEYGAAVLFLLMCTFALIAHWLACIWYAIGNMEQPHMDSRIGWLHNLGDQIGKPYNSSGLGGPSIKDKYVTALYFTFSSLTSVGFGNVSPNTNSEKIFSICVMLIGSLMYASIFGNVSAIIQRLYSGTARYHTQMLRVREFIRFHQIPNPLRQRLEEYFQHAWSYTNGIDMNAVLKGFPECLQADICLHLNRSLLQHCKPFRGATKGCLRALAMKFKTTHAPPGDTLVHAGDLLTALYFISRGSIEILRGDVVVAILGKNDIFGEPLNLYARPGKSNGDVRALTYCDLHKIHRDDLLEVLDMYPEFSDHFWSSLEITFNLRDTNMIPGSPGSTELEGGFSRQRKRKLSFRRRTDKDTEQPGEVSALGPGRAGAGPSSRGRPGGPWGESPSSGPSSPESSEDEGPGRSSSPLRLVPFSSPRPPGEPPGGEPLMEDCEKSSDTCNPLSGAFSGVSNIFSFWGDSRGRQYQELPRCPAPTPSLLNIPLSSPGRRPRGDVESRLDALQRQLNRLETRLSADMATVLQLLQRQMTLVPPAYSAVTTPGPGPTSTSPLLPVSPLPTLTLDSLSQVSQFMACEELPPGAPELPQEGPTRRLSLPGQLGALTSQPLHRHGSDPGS

Cc1cc(C(=O)N[C@@H](CCc2ccccc2)C(=O)N[C@H](C(=O)N[C@@H](Cc2ccccc2)C(=O)N[C@@H](CC(C)C)C(=O)[C@@]2(C)CO2)[C@@H](C)O)no1
IC50 ([1]; read-out: IC50): 48.3 nM

Cc1cc(C(=O)N[C@@H](CC(C)C)C(=O)N[C@@H](CC(C)C)C(=O)N[C@@H](Cc2ccccc2)C(=O)N[C@@H](CC(C)C)C(=O)[C@@]2(C)CO2)no1
IC50 ([1]; read-out: IC50): 41.5 nM

Cc1cc(C(=O)N[C@@H](CCc2ccccc2)C(=O)N[C@H](C(=O)N[C@@H](Cc2ccccc2)C(=O)N[C@@H](CC(C)C)C(=O)[C@@]2(C)CO2)C2CC2)no1
IC50 ([1]; read-out: IC50): 32 nM

Cc1cc(C(=O)N[C@@H](CCc2ccccc2)C(=O)N[C@H](C(=O)N[C@@H](Cc2ccccc2)C(=O)N[C@@H](CC(C)C)C(=O)[C@@]2(C)CO2)C2CCCCC2)no1
IC50 ([1]; read-out: IC50): 30.8 nM | IC50 (RPMI-8226): 14.7 nM | IC50 (U-266): 23.2 nM

COC[C@H](NC(=O)c1cc(C)on1)C(=O)N[C@@H](CC(C)C)C(=O)N[C@@H](Cc1ccccc1)C(=O)N[C@@H](CC(C)C)C(=O)[C@@]1(C)CO1
IC50 ([1]; read-out: IC50): 30.6 nM

Cc1cc(C(=O)N[C@@H](Cc2cc3ccccc3[nH]2)C(=O)N[C@@H](CC(C)C)C(=O)N[C@@H](Cc2ccccc2)C(=O)N[C@@H](CC(C)C)C(=O)[C@@]2(C)CO2)no1
IC50 ([1]; read-out: IC50): 25.5 nM

CC(C)C[C@H](NC(=O)[C@H](CCc1ccccc1)NC(=O)CN1CCOCC1)C(=O)N[C@@H](Cc1ccccc1)C(=O)N[C@@H](CCc1ccccc1)C(=O)[C@@]1(C)CO1
IC50 ([1]; read-out: IC50): 729 nM

Cc1cc(C(=O)N[C@@H](Cc2cscn2)C(=O)N[C@@H](CC(C)C)C(=O)N[C@@H](Cc2ccccc2)C(=O)N[C@@H](CC(C)C)C(=O)[C@@]2(C)CO2)no1
IC50 ([1]; read-out: IC50): 20.6 nM

CC[C@H](NC(=O)[C@H](Cc1ccccc1)NC(=O)[C@H](CC(C)C)NC(=O)[C@H](CCc1ccccc1)NC(=O)CN1CCOCC1)C(=O)[C@@]1(C)CO1
IC50 ([1]; read-out: IC50): 77.1 nM

Cc1cc(C(=O)NCC(=O)N[C@@H](CC(C)C)C(=O)N[C@@H](Cc2ccccc2)C(=O)N[C@@H](CC(C)C)C(=O)[C@@]2(C)CO2)no1
IC50 ([1]; read-out: IC50): 56.5 nM

CC(C)C[C@H](NC(=O)[C@H](Cc1cscn1)NC(=O)c1cnccn1)C(=O)N[C@@H](Cc1ccccc1)C(=O)N[C@@H](CC(C)C)C(=O)[C@@]1(C)CO1
IC50 ([1]; read-out: IC50): 38.8 nM

CC(C)C[C@H](NC(=O)[C@H](CCc1ccccc1)NC(=O)CN1CCOCC1)C(=O)N[C@@H](Cc1cscn1)C(=O)N[C@@H](CC(C)C)C(=O)[C@@]1(C)CO1
IC50 ([1]; read-out: IC50): 26.8 nM | IC50 (RPMI-8226): 76.9 nM | IC50 (U-266): 56.5 nM

CC(C)C[C@H](NC(=O)[C@H](Cc1cscn1)NC(=O)CO)C(=O)N[C@@H](Cc1ccccc1)C(=O)N[C@@H](CC(C)C)C(=O)[C@@]1(C)CO1
IC50 ([1]; read-out: IC50): 52.1 nM

CC(C)C[C@H](NC(=O)[C@H](Cc1cscn1)NC(=O)c1cc(Cl)ccc1Cl)C(=O)N[C@@H](Cc1ccccc1)C(=O)N[C@@H](CC(C)C)C(=O)[C@@]1(C)CO1
IC50 ([1]; read-out: IC50): 64.8 nM

Cc1cc(C(=O)N[C@@H](CCc2ccccc2)C(=O)N[C@@H](CC2CCCC2)C(=O)N[C@@H](Cc2ccccc2)C(=O)N[C@@H](CC(C)C)C(=O)[C@@]2(C)CO2)no1
IC50 ([1]; read-out: IC50): 36.6 nM

CC(C)C[C@H](NC(=O)[C@H](CCc1ccccc1)NC(=O)CN1CCOCC1)C(=O)N[C@@H](Cc1ccccc1)C(=O)N[C@@H](Cc1ccccc1)C(=O)[C@@]1(C)CO1
IC50 ([1]; read-out: IC50): 140 nM

Cc1cc(C(=O)N[C@@H](CCc2ccccc2)C(=O)N[C@@H](Cc2cscn2)C(=O)N[C@@H](Cc2ccccc2)C(=O)N[C@@H](CC(C)C)C(=O)[C@@]2(C)CO2)no1
IC50 [1]: Not Active

COC[C@H](NC(=O)c1cc(C)on1)C(=O)NCC(=O)N[C@@H](Cc1ccccc1)C(=O)N[C@@H](CC(C)C)C(=O)[C@@]1(C)CO1
IC50 [1]: Not Active

Cc1cc(C(=O)N[C@@H](CCc2ccccc2)C(=O)N[C@@H](Cc2ccccn2)C(=O)N[C@@H](Cc2ccccc2)C(=O)N[C@@H](CC(C)C)C(=O)[C@@]2(C)CO2)no1
IC50 [1]: Not Active

CCCC[C@H](NC(=O)[C@H](CC(C)C)NC(=O)[C@H](CCc1ccccc1)NC(=O)CN1CCOCC1)C(=O)N[C@@H](CC(C)C)C(=O)[C@@]1(C)CO1
IC50 ([1]; read-out: IC50): 162 nM

CC[C@H](NC(=O)[C@H](CC(C)C)NC(=O)[C@H](CCc1ccccc1)NC(=O)CN1CCOCC1)C(=O)N[C@@H](CC(C)C)C(=O)[C@@]1(C)CO1
IC50 ([1]; read-out: IC50): 98.2 nM

Cc1cc(C(=O)N[C@H](C(=O)N[C@@H](CC(C)C)C(=O)N[C@@H](Cc2ccccc2)C(=O)N[C@@H](CC(C)C)C(=O)[C@@]2(C)CO2)C2CC2)no1
IC50 ([1]; read-out: IC50): 43.1 nM

Cc1cc(C(=O)N[C@@H](Cc2ccccn2)C(=O)N[C@@H](CC(C)C)C(=O)N[C@@H](Cc2ccccc2)C(=O)N[C@@H](CC(C)C)C(=O)[C@@]2(C)CO2)no1
IC50 ([1]; read-out: IC50): 60.7 nM

CC(C)C[C@H](NC(=O)[C@H](CCc1ccccc1)NC(=O)CN1CCOCC1)C(=O)NCC(=O)N[C@@H](CC(C)C)C(=O)[C@@]1(C)CO1
IC50 [1]: Not Active

CCCC[C@H](NC(=O)[C@H](Cc1ccccc1)NC(=O)[C@H](CC(C)C)NC(=O)[C@H](CCc1ccccc1)NC(=O)CN1CCOCC1)C(=O)[C@@]1(C)CO1
IC50 ([1]; read-out: IC50): 52.2 nM

CC(C)C[C@H](NC(=O)[C@H](Cc1cc2ccccc2s1)NC(=O)CN1CCOCC1)C(=O)N[C@@H](Cc1ccccc1)C(=O)N[C@@H](CC(C)C)C(=O)[C@@]1(C)CO1
IC50 ([1]; read-out: IC50): 34.1 nM | IC50 (RPMI-8226): 53.8 nM | IC50 (U-266): 33.2 nM

CC(C)C[C@H](NC(=O)[C@H](Cc1ccsc1)NC(=O)CN1CCOCC1)C(=O)N[C@@H](Cc1ccccc1)C(=O)N[C@@H](CC(C)C)C(=O)[C@@]1(C)CO1
IC50 ([1]; read-out: IC50): 44.9 nM | IC50 (RPMI-8226): 34.6 nM | IC50 (U-266): 23.8 nM

CC(C)C[C@H](NC(=O)[C@H](CCc1ccccc1)NC(=O)CN1CCOCC1)C(=O)N[C@@H](Cc1cc2ccccc2s1)C(=O)N[C@@H](CC(C)C)C(=O)[C@@]1(C)CO1
IC50 ([1]; read-out: IC50): 37.5 nM | IC50 (RPMI-8226): 86.6 nM | IC50 (U-266): 80.5 nM

CC[C@H](NC(=O)[C@H](CCc1ccccc1)NC(=O)c1cc(C)on1)C(=O)N[C@@H](Cc1ccccc1)C(=O)N[C@@H](CC(C)C)C(=O)[C@@]1(C)CO1
IC50 ([1]; read-out: IC50): 36.8 nM | IC50 (RPMI-8226): 47 nM | IC50 (U-266): 45.5 nM

COC[C@H](NC(=O)[C@H](CCc1ccccc1)NC(=O)c1cc(C)on1)C(=O)N[C@@H](Cc1ccccc1)C(=O)N[C@@H](CC(C)C)C(=O)[C@@]1(C)CO1
IC50 ([1]; read-out: IC50): 50.9 nM

CC(C)C[C@H](NC(=O)[C@H](CCc1ccccc1)NC(=O)CN1CCOCC1)C(=O)N[C@@H](Cc1ccccc1)C(=O)N[C@@H](CC(C)C)C(=O)[C@@]1(C)CO1 [CARFILZOMIB]
half-life at 1 µM [2]: 37.2 s | half-life at 1 µM [3]: < 60 s | half-life at 1 µM [4]: 20.4 s | half-life at 1 µM [5]: 14.6 s | half-life at 1 µM [6]: 17.2 s | microsomal CLint at 1 µM [7]: 2230 µL/min/mg | microsomal CLint at 1 µM [8]: 4100 µL/min/mg | microsomal CLint at 1 µM [9]: 5670 µL/min/mg | microsomal CLint at 1 µM [10]: > 1390 µL/min/mg | microsomal CLint at 1 µM [11]: 4850 µL/min/mg | T/C (ARH-77): 34.6% | IC50 (RPMI-8226): 39.1 nM | IC50 (U-266): 35.7 nM | IC50 [12]: 92100 nM
